From ChEMBL document CHEMBL4364282, “Engineered Substrate for Cyclooxygenase-2: A Pentapeptide Isoconformational to Arachidonic Acid for Managing Inflammation” (J Med Chem, 2019)
The source made the active and inactive calls. No cut-off for these calls is given here. Peptide text beside a SMILES is read from it. * marks the point of attachment. Cbz = O=C(OCc1ccccc1)*; Boc = CC(C)(C)OC(=O)*

Tests used:
[1] = system: Rattus norvegicus; experiment: Analgesic activity in Wistar rat model of formalin-induced hyperalgesia assessed as reduction in number of formalin-evoked paw flinching during neurogenic phase at 10 mg/kg preincubated for 30 mins followed by formalin treatment and measured during first 5 mins post formalin injection relative to control; type: functional; parameters: scale not given: the % may be the effect or the level left
Procedure, shortened: (§1)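 Formalin paw test in male Wistar rats (250-300 g), 5 per group. Flinching was counted separately in the neurogenic and inflammatory phases. Modulator studies used pre-treatment with substance P, L-NAME or L-arginine (NO precursor) in three groups each. Data are mean±SEM (n=5), analysed by one-way ANOVA with Tukey's test (p<.05 vs control).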

[2] = system: Rattus norvegicus; experiment: Analgesic activity in Wistar rat model of acetic-acid-induced writhing assessed as inhibition of writhing numbers at 5 to 10 mg/kg, ip preincubated for 30 mins followed by acetic acid induction and measured for 30 mins relative to control; type: functional; parameters: scale not given: the % may be the effect or the level left
Procedure, shortened: (§2)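 Male Wistar rats (250-300 g) in groups of 5. Writhing (abdominal contraction, trunk twisting, hind-leg extension) was induced by intraperitoneal acetic acid, and writhes were counted. Test doses were 5 and 10 mg/kg, with a vehicle control and indomethacin 10 mg/kg as reference. Data are mean±SEM (n=5), analysed by one-way ANOVA with Tukey's test (p<.05 vs control).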

[3] = target: Prostaglandin G/H synthase 1 (Homo sapiens, UniProt P23219); experiment: Inhibition of COX-1 in human whole blood assessed as reduction in calcium ionophore A23187-stimulated thromboxane B2 production by measuring thromboxane B2 level at 1 uM preincubated for 60 mins followed by calcium ionophore A23187 stimulation and measured after 30 mins by ELISA (reference value: 1.4 ng/mL); type: tissue-based; details: 0.5 h
Procedure, shortened: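 Human whole blood stimulated with calcium ionophore to drive COX-1, with thromboxane B2 formation measured. The test concentration was 1 μM, and indomethacin 1 μM served as reference.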

[4] = system: Rattus norvegicus; experiment: Analgesic activity in Wistar rat model of formalin-induced hyperalgesia assessed as reduction in number of formalin-evoked paw flinching during inflammatory phase at 10 mg/kg preincubated for 30 mins followed by formalin treatment and measured after 15 to 30 mins relative to control; type: functional; parameters: scale not given: the % may be the effect or the level left; procedure, shortened: as §1
[5] = system: Rattus norvegicus; experiment: (§3) Analgesic activity in Wistar rat model of formalin-induced hyperalgesia assessed as reduction in number of formalin-evoked paw flinching during neurogenic phase at 10 mg/kg administered intraperitoneally 30 mins after substance P injection followed by formalin induction after 30 mins and measured during first 5 mins post formalin injection; type: functional, organism-based; procedure, shortened: as §1
[6] = system: Rattus norvegicus; experiment: as §3, with “nitric oxide precursor L-arginine” for “substance P”; type: functional, organism-based; procedure, shortened: as §1
[7] = system: Rattus norvegicus; experiment: as §3, with “inflammatory” for “neurogenic”, “after 15 to 30” for “during first 5”; type: functional, organism-based; procedure, shortened: as §1
[8] = system: Rattus norvegicus; experiment: as §3, with “inflammatory” for “neurogenic”, “nitric oxide precursor L-arginine” for “substance P”, “after 15 to 30” for “during first 5”; type: functional, organism-based; procedure, shortened: as §1
[9] = system: Rattus norvegicus; experiment: as §3, with “NOS inhibitor L-NAME” for “substance P”; type: functional, organism-based; procedure, shortened: as §1
[10] = system: Rattus norvegicus; experiment: as §3, with “inflammatory” for “neurogenic”, “NOS inhibitor L-NAME” for “substance P”, “after 15 to 30” for “during first 5”; type: functional, organism-based; procedure, shortened: as §1
[11] = system: Rattus norvegicus; experiment: Anti-inflammatory activity in Wistar rat assessed as inhibition of carrageenan-induced paw edema at 10 mg/kg, ip preincubated for 1 hr followed by carrageenan challenge and measured for 6 hrs; type: functional, organism-based
Procedure, shortened: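 Carrageenan-induced paw inflammation in male Wistar rats (250-300 g), three groups of 5 animals. Data are mean±SEM (n=5), analysed by one-way ANOVA with Tukey's multiple range test (p<.05 vs control).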

[12] = Acute toxicity in Wistar rat assessed as induction of morphological lesions in myocardium at 2000 mg/kg, po measured after 14 days by histological analysis; type: organism-based; details: in vivo, 336 h
Procedure, shortened: (§4)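 Acute oral toxicity per OECD guideline: rats fasted 4 h, then vehicle or single dose of 50, 300 or 2000 mg kg^-1; three rats per group. Animals observed for 14 days; one animal from the high-dose group and one control then sacrificed for tissue histology examined for lesions. Male Wistar rats, 250-300 g.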

[13] = Acute toxicity in Wistar rat assessed as induction of morphological lesions in kidney at 2000 mg/kg, po measured after 14 days by histological analysis; type: organism-based; details: in vivo, 336 h; procedure, shortened: as §4
[14] = Acute toxicity in Wistar rat assessed as induction of morphological lesions in liver at 2000 mg/kg, po measured after 14 days by histological analysis; type: organism-based; details: in vivo, 336 h; procedure, shortened: as §4
[15] = Drug metabolism in Wistar rat assessed as 2-((S)-2-((S)-1-(2-aminoacetyl)pyrrolidine-2-carboxamido)propanamido)acetic acid formation at 10 mg/kg, ip measured after 6 hrs by LC-MS analysis; type: ADME, organism-based; details: in vivo
Procedure, shortened: (§5)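 Blood serum was taken from treated rats at 30, 60, 90 and 120 min. Proteins were removed by centrifugation, and the supernatants were analysed by LC-MS with HRMS identification of peptide fragments. Breakdown was assessed up to 6 h.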

[16] = Drug metabolism in Wistar rat assessed as (S)-1-(2-((S)-2-aminopropanamido)acetyl)pyrrolidine-2-carboxylic acid formation at 10 mg/kg, ip measured after 6 hrs by LC-MS analysis; type: ADME, organism-based; details: in vivo; procedure, shortened: as §5
[17] = Drug metabolism in Wistar rat assessed as (S)-2-((S)-1-(2-((S)-2-aminopropanamido)acetyl)pyrrolidine-2-carboxamido)propanoic acid formation at 10 mg/kg, ip measured after 6 hrs by LC-MS analysis; type: ADME, organism-based; details: in vivo; procedure, shortened: as §5
[18] = Drug metabolism in Wistar rat assessed as methyl 2-((S)-2-((S)-1-(2-aminoacetyl)pyrrolidine-2-carboxamido)propanamido)acetate formation at 10 mg/kg, ip measured after 6 hrs by LC-MS analysis; type: ADME, organism-based; details: in vivo; procedure, shortened: as §5
[19] = Drug metabolism in Wistar rat assessed as 2-((S)-2-((S)-1-(2-((S)-2-aminopropanamido)acetyl)pyrrolidine-2-carboxamido)propanamido)acetic acid formation at 10 mg/kg, ip measured after 6 hrs by LC-MS analysis; type: ADME, organism-based; details: in vivo; procedure, shortened: as §5
[20] = target: T1, Prostaglandin G/H synthase 2 (Homo sapiens, UniProt P35354); experiment: Substrate activity at COX-2 (unknown origin) in DMSO-d6 assessed as chemical shift of NH protons of alanine residues by 1H NMR analysis; type: ADME
T1 sequence (P35354 whole entry): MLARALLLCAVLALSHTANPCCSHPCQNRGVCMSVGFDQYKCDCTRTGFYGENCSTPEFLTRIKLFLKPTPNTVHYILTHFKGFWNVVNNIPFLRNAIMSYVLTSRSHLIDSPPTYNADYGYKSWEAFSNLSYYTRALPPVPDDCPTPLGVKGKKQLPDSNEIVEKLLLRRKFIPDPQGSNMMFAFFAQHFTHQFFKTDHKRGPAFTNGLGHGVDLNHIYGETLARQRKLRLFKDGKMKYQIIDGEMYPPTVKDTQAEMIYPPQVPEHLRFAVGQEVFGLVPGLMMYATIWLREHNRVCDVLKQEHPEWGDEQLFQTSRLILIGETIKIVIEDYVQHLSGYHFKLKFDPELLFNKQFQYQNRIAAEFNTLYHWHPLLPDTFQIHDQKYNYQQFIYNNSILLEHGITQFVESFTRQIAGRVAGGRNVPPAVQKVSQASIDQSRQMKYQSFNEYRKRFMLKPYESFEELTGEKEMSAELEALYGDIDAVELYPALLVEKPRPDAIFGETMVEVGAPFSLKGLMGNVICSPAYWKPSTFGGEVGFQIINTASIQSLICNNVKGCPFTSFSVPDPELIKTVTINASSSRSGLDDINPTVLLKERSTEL

[21] = target: T1, Prostaglandin G/H synthase 2; experiment: Substrate activity at COX-2 (unknown origin) in DMSO-d6 assessed as chemical shift of NH protons of glycine residues by 1H NMR analysis; type: ADME
[22] = target: T2, Prostaglandin G/H synthase 1 (Ovis aries, UniProt P05979); experiment: Inhibition of ovine COX-1 assessed as reduction in prostaglandin production preincubated for 10 mins followed by arachidonic acid addition and measured after 2 mins by EIA method
T2 sequence (P05979 whole entry): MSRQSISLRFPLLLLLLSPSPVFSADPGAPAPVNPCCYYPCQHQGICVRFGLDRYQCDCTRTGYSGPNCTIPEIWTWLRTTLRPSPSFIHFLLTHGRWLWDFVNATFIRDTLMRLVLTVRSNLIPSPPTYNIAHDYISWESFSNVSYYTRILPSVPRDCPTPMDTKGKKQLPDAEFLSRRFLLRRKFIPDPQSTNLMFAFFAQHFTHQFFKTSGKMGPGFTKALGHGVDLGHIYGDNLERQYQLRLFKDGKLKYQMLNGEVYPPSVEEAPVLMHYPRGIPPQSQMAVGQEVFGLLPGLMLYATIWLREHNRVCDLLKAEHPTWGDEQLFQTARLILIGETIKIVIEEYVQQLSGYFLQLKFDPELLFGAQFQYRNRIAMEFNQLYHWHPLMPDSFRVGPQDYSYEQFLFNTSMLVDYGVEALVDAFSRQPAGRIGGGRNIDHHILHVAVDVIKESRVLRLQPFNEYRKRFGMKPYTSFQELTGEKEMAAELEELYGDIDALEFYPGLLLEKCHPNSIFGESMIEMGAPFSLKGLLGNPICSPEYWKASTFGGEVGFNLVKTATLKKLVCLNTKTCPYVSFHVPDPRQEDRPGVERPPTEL

[23] = system: Rattus norvegicus; experiment: Analgesic activity in Wistar rat model of acetic-acid-induced writhing assessed as inhibition of writhing numbers at 10 mg/kg, ip preincubated for 30 mins followed by acetic acid induction and measured for 30 mins; type: functional, organism-based; procedure, shortened: as §2
[24] = substrate: CCCCC/C=C\C/C=C\C/C=C\C/C=C\CCCC(=O)O; experiment: (§6) Substrate activity at COX-2 (unknown origin) in pH 7.5 HEPES buffer assessed as enzyme-mediated test compound metabolism by measuring Km by LC-MS analysis; type: ADME, Homo sapiens
[25] = substrate: COC(=O)CNC(=O)[C@H](C)NC(=O)[C@@H]1CCCN1C(=O)CNC(=O)[C@H](C)N; experiment: as §6; type: ADME, Homo sapiens

Chain of Prostaglandin G/H synthase 1 (Homo sapiens, UniProt P23219) (P23219 whole entry): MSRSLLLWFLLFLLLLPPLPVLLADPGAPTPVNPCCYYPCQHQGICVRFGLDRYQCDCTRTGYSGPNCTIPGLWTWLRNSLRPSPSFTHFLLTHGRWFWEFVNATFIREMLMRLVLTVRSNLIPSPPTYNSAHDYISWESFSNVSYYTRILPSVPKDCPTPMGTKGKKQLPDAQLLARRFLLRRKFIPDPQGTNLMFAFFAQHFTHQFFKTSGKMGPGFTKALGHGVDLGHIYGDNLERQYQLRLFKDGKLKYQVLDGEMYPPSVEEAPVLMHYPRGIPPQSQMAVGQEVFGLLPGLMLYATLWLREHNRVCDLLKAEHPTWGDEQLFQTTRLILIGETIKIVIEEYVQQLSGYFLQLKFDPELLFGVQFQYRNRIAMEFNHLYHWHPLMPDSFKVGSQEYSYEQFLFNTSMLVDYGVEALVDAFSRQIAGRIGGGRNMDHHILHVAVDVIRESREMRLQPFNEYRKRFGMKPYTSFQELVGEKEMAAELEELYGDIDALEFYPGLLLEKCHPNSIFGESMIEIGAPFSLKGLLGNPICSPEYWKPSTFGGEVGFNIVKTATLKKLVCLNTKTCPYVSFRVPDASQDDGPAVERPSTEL

COC(=O)CNC(=O)[C@H](C)NC(=O)[C@@H]1CCCN1C(=O)CNC(=O)[C@H](C)N (H-AGPAG-OMe)
Activity [1]: 56% | Activity [2]: 80% | Activity [3]: 1.2 ng/mL | Activity [4]: 80% | Activity [5]: inactive | Activity [6]: inactive | Activity [7]: inactive | Activity [8]: inactive | Activity [9]: Active | Activity [10]: Active | Activity [11]: Active | Activity [12]: Non-Toxic | Activity [13]: Non-Toxic | Activity [14]: Non-Toxic | Drug metabolism [15]: Metabolite_Detected | Drug metabolism [16]: Metabolite_Detected | Drug metabolism [17]: Metabolite_Detected | Drug metabolism [18]: Metabolite_Detected | Drug metabolism [19]: Metabolite_Detected | Activity [20]: Active | Activity [21]: Active

COC(=O)[C@H](Cc1ccccc1)NC(=O)[C@@H]1CCCN1C(=O)CNC(=O)[C@H](CCSC)NC(=O)OCc1ccccc1 (Cbz-MGPF-OMe)
Activity [2]: Active | IC50 [22]: 0.5 µM

COC(=O)CNC(=O)[C@H](Cc1ccccc1)NC(=O)[C@@H]1CCCN1C(=O)[C@H](Cc1ccccc1)NC(=O)[C@H](C)NC(=O)OCc1ccccc1 (Cbz-AFPFG-OMe)
Activity [2]: Active | IC50 [22]: 600 µM

COC(=O)CNC(=O)[C@H](CCSC)NC(=O)[C@H](Cc1ccccc1)NC(=O)[C@@H]1CCCN1C(=O)OC(C)(C)C (Boc-PFMG-OMe)
Activity [2]: Active | IC50 [22]: 50 µM

COC(=O)CNC(=O)[C@H](C)NC(=O)[C@@H]1CCCN1C(=O)CNC(=O)[C@H](C)NC(=O)OCc1ccccc1 (Cbz-AGPAG-OMe)
Activity [2]: 80%

COc1ccc2c(c1)c(CC(=O)O)c(C)n2C(=O)c1ccc(Cl)cc1 [INDOMETHACIN]
Activity [1]: inactive | Activity [23]: Active | Activity [3]: 0.7 ng/mL | Activity [4]: Active | Activity [11]: Active

B1: Prostaglandin G/H synthase 2 (Homo sapiens) (protein)
chain: MLARALLLCAVLALSHTANPCCSHPCQNRGVCMSVGFDQYKCDCTRTGFYGENCSTPEFLTRIKLFLKPTPNTVHYILTHFKGFWNVVNNIPFLRNAIMSYVLTSRSHLIDSPPTYNADYGYKSWEAFSNLSYYTRALPPVPDDCPTPLGVKGKKQLPDSNEIVEKLLLRRKFIPDPQGSNMMFAFFAQHFTHQFFKTDHKRGPAFTNGLGHGVDLNHIYGETLARQRKLRLFKDGKMKYQIIDGEMYPPTVKDTQAEMIYPPQVPEHLRFAVGQEVFGLVPGLMMYATIWLREHNRVCDVLKQEHPEWGDEQLFQTSRLILIGETIKIVIEDYVQHLSGYHFKLKFDPELLFNKQFQYQNRIAAEFNTLYHWHPLLPDTFQIHDQKYNYQQFIYNNSILLEHGITQFVESFTRQIAGRVAGGRNVPPAVQKVSQASIDQSRQMKYQSFNEYRKRFMLKPYESFEELTGEKEMSAELEALYGDIDAVELYPALLVEKPRPDAIFGETMVEVGAPFSLKGLMGNVICSPAYWKPSTFGGEVGFQIINTASIQSLICNNVKGCPFTSFSVPDPELIKTVTINASSSRSGLDDINPTVLLKERSTEL
Km [24]: 210 µM | kcat [24]: 200 s⁻¹ | kcat/Km [24]: 950000 M⁻¹ s⁻¹ | Km [25]: 21 µM | kcat [25]: 13.2 s⁻¹ | kcat/Km [25]: 630000 M⁻¹ s⁻¹
